Twelve molecules from ChEMBL document CHEMBL2331522, “Dibenzocyclooctadiene lignans and norlignans from fruits of Schisandra wilsoniana” (J Nat Prod, 2013) can be followed below.

Values after ≈ are worked out from the molar mass of the structure shown.

Series [1] in a line: Therapeutic index, ratio of CC50 for human C8166 cells to EC50 for HIV1. The format is cell-based. To be noted: read-out: Ratio CC50/EC50.
A short description of series [2]: Cytotoxicity against human C8166 cells by MTT assay. In kind it is cell-based. Background: Tetrazolium dyes change colour on reduction, which living cells bring about.
The test system of series [3] is Human immunodeficiency virus 1. Description: Antiviral activity against HIV1 assessed as reduction in virus-induced cytopathogenicity. In kind it is functional, organism-based. Summed up: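 Test compounds were added to C8166 cells infected with HIV-1 and scored for protection from virus-induced cytopathic effect. The concentration giving 50% protection is reported as EC50.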

Usually CC50 stands for the concentration that lowers cell viability or growth by half. Low values mean harm at low concentration, high ones better tolerance by the cells. Broadly, the EC50 is the concentration giving half of the maximal effect. As to `COc1cc2c(c(OC)c1O)-c1c(cc(OC)c(OC)c1OC)C[C@H](C)[C@H](C)[C@H]2O` [MARLIGNAN M], the selectivity ratio in series [1] was determined as 9.39. In addition, the CC50 in series [2] turned out to be 32.1 µg/mL (≈ 76.7 µM). The EC50 in series [3] stood at 3.42 µg/mL (≈ 8.17 µM).
Regarding `COc1cc2c(c(O)c1OC)-c1c(cc(OC)c(OC)c1O)[C@H](O)[C@@H](C)[C@@H](C)C2` [MARLIGNAN N], the selectivity ratio in series [1] was 7.67. This molecule also came in with a CC50 in series [2] of 47.4 µg/mL (≈ 117 µM). In series [3], the EC50 turned out to be 6.18 µg/mL (≈ 15.3 µM).
For `COc1c(O)cc2c(c1OC)-c1c(cc3c(c1OC)OCO3)C[C@H](C)[C@H](C)[C@H]2O` [MARLIGNAN O], in that order: 12.1, 70.6 µg/mL (≈ 175 µM) and 5.84 µg/mL (≈ 14.5 µM).
For `COc1c2c(cc3c1-c1c(cc4c(c1O)OCO4)C[C@H](C)[C@H](C)[C@H]3OC)OCO2` [MARLIGNAN P], in that order: 23.5, 74.6 µg/mL (≈ 186 µM) and 3.18 µg/mL (≈ 7.94 µM).
The like results for `COc1c2c(cc3c1-c1c(cc4c(c1O)OCO4)[C@H](OC)[C@@H](C)[C@@H](C)C3)OCO2` [MARLIGNAN Q] were, in that order, 5.33, 22.5 µg/mL (≈ 56.2 µM) and 4.22 µg/mL (≈ 10.5 µM).
Regarding `COc1cc2c(c(O)c1OC)-c1c(cc3c(c1OC)OCO3)[C@H](OC)[C@@H](C)[C@@H](C)C2` [MARLIGNAN R], in series [1], the selectivity ratio amounted to 9.48. This molecule also gave a CC50 in series [2] of 36.7 µg/mL (≈ 88.1 µM). For the same molecule, the EC50 in series [3] is 3.87 µg/mL (≈ 9.29 µM).
The like results for `COc1cc2c(c(OC)c1OC)-c1c(cc3c(c1O)OCO3)[C@H](OC)[C@@H](C)[C@@H](C)C2` [MARLIGNAN S] were, in that order, 10.3, 42.8 µg/mL (≈ 103 µM) and 4.14 µg/mL (≈ 9.94 µM).
The like results for `COc1ccc(C(c2ccc(OC)c(O)c2)[C@H](C(=O)O)C(CO)CO)cc1O` [MARLPHENOL E] were, in that order, 21.2, 73.5 µg/mL (≈ 187 µM) and 3.47 µg/mL (≈ 8.84 µM).
In the case of `COc1ccc([C@@H](c2ccc3c(c2)OCO3)[C@H](C(=O)O)C(CO)CO)cc1O` [MARLPHENOL F], the selectivity ratio in series [1] was 27.6. The same molecule gave a CC50 in series [2] of 82.1 µg/mL (≈ 210 µM). Further, the EC50 in series [3] was determined as 2.97 µg/mL (≈ 7.61 µM).
Turning to `COc1cc(C(O)C(C(=O)O)C(CO)CO)ccc1O` (stereo unspecified) [MARPHENOL C], the selectivity ratio in series [1] was 26.9. In series [2], this molecule displayed a CC50 of 84.5 µg/mL (≈ 295 µM). The EC50 in series [3] was found to be 3.14 µg/mL (≈ 11 µM).
Turning to `COc1cc(C(O)C(C(=O)O)C(CO)CO)cc(O)c1OC` (stereo unspecified) [MARPHENOL D], in series [1], the selectivity ratio amounted to 29.1. The molecule further showed a CC50 in series [2] of 93.8 µg/mL (≈ 297 µM). In addition, the EC50 in series [3] turned out to be 3.22 µg/mL (≈ 10.2 µM).
For `Cc1cn([C@H]2C[C@H](N=[N+]=[N-])[C@@H](CO)O2)c(=O)[nH]c1=O` [ZIDOVUDINE], in that order: above 46500, above 200 µg/mL and 0.0043 µg/mL (≈ 0.0161 µM).
